CAL PDZ FP-1 = inhibitors of human CAL PDZ peptide binding. hit rate 0.02% among 330,000. purified CAL PDZ, TMR-peptide fluorescence polarization, 1 h. inhibition, % at 20 µM;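 active = highest replicate inhibition of at least 40%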
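Assay system – tagged CAL PDZ protein CerCALP, purified · Timing – 1 h at RT · Compound – single point, 20 µM · Measured by – fluorescence polarization from S- and P-plane intensities, G-factor corrected · Evaluation – inhibition from polarization loss · Probe or stimulus – TMR reporter peptide T*-PRC34 · Buffer or medium – pH 7.4 phosphate-saline buffer, reducing agent, detergent, IgG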
S100A4 inh HTS = inhibitors of human S100A4 binding to myosin IIA peptide; hit rate 0.14% among 360,000; AID 652163; inhibition, % at 10.7 µM; S100A4/TAMRA-MyoIIA peptide fluorescence polarization;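 active = mean inhibition of at least 70% across replicates, with every replicate also reaching that level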
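Test system: S100A4 monomer protein; Medium: HEPES pH 7.2 with CaCl2, KCl, NaCl, DTT, Triton; Probe or stimulus: TAMRA-labelled myosin IIA heavy-chain peptide probe, 5 nM; Doses: one dose per compound; Times: polarization read 5 min after assay mix addition, stable 5–60 min; Benchmarks: neutral control DMSO, positive control TFP.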
dFosB act-1 = activators of mouse delta FosB homodimer; hit rate 0.99% among 340,000; activation, % at 25 µM; P13346; purified delta FosB, TAMRA-CDK5 oligo fluorescence polarization; percent of positive-control signal above neutral wells;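 active = mean activation above about 17%, with every replicate also reaching it, limit read from the data, passing the limit was not always enough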
CDK5 p35 inh = inhibitors of human CDK5/p35 kinase; Recombinant CDK5/p35, ADP-Glo luminescence, 60 min; AID 488839; hit rate 0.01% among 330,000; inhibition, % at 10 µM;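 active = highest replicate inhibition of at least 50% and at least 75% of replicates reaching 50%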
Target sequence (Q00535 whole entry, looked up): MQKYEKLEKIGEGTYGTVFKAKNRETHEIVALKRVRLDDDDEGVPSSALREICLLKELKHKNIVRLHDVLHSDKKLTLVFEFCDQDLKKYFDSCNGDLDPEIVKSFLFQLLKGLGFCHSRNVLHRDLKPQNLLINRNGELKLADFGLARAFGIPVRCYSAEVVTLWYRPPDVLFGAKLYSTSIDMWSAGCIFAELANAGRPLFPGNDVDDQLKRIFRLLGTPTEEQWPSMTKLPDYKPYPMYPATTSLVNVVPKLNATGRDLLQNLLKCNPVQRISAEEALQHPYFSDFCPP
Target sequence (Q15078 whole entry, looked up): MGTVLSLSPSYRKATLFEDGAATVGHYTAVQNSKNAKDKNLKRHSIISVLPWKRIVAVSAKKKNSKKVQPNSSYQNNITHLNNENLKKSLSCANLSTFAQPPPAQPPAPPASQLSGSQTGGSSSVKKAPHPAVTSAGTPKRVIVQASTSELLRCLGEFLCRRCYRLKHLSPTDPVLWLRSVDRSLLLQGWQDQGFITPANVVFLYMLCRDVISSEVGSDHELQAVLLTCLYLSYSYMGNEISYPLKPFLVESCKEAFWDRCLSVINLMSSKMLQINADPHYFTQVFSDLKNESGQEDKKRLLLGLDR
CAL PDZ FP-2 = blocks peptide binding to the human CAL PDZ domain; Q9HD26; purified CAL PDZ, TMR-peptide fluorescence polarization, 1 h; inhibition, % at 24.9 µM; hit rate 0.92% among 300,000; AID 602252;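 active = mean inhibition of at least 30% with at least half of replicates also reaching 30%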
Statin myotox sup = suppressors of simvastatin-induced myotoxicity in C2C12 myotubes; ATP luminescence, 48 h; scaled: DMSO 0, geranylgeraniol control 100; rescue of ATP level, % at 7.49 µM; hit rate 0.78% among 330,000;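 active = mean ATP rescue above about 67%, or every replicate alone reaching that limit, limit read from the data, passing the limit was not always enough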;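 note: myotubes were challenged with 10 µM simvastatin during compound exposure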
dFosB act-2 = delta FosB (mouse) homodimer activation | shares compounds with dFosB act-1 | purified delta FosB, TAMRA-CDK5 oligo fluorescence polarization; normalised: neutral wells 0, positive control 100 | activation, % at 24.9 µM | 2,400 tested, under 10 active | AID 588690;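 active = highest replicate activation at or above 34% and every replicate reaching that threshold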;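 note: higher polarization means more probe DNA bound by delta FosB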
Large screens that a line does not name were inactive (follow-up assays come after a bar, where shown). The list is not random: actives were taken first. Their share in the collection is about 2%.

COc1ccc(OC)c(N(CC(=O)NC2CCCCCC2)S(=O)(=O)c2ccc(C)cc2)c1	none
C/C(=N/O)c1ccc2c(c1)OCCOCCOc1cc(/C(C)=N/O)ccc1OCCOCCO2	dFosB act-1 21 (no result: S100A4 inh HTS, Statin myotox sup) | dFosB act-2 inactive
O=C(NC1CCC(CC2CCC(NC(=O)C(Cl)Cl)CC2)CC1)C(Cl)Cl (stereo not given)	dFosB act-1 58.5 | dFosB act-2 inactive
Cc1ccc2nc(-c3ccccc3)oc(=O)c2c1	none
C#CCOCCOCCOCCNc1nc(N2CCN(C(=O)[C@H](CCCCN)n3cc([C@@H](N)CC(C)C)nn3)CC2)nc(N2CCN(C(=O)[C@H](CCCCN)n3cc([C@@H](N)CC(C)C)nn3)CC2)n1	dFosB act-1 19 (no result: S100A4 inh HTS) | dFosB act-2 inconclusive
CC(C)c1ccc(NC(=O)C2CC(=O)Nc3nc4ccccc4n32)cc1 (stereo not given)	dFosB act-1 81 (no result: Statin myotox sup) | dFosB act-2 inactive
CC=CC1OCC(CC)C(CCC)O1 (stereo not given)	none (no result: CAL PDZ FP-2)
CCC(=O)N1[C@H](CN(C)C(C)=O)[C@@H](c2ccc(C3=CCCCC3)cc2)[C@@H]1CO	none (no result: CAL PDZ FP-1, S100A4 inh HTS, dFosB act-1, CDK5 p35 inh, CAL PDZ FP-2)
c1ccc2c(c1)nnn2CNc1nccs1	none (no result: Statin myotox sup)
C/C(N)=C(/C#N)C(=O)CSc1nc2ccccc2c(=O)n1Cc1ccc(C)cc1	dFosB act-1 21.1 (no result: Statin myotox sup) | dFosB act-2 inactive
COc1ccc(-n2nc(C(=O)Nc3ccc(OC)c(OC)c3)c3c4ccccc4n(C)c3c2=O)cc1	dFosB act-1 27 (no result: S100A4 inh HTS) | dFosB act-2 inactive
CCOC(=O)N1CCN(C(=S)NC2CCCC2)CC1	none (no result: Statin myotox sup)
NC(=O)c1nc[nH]c1C(=O)Nc1cccc(NC(=O)c2cccc(C(F)(F)F)c2)c1	dFosB act-1 27.4 | dFosB act-2 inactive
O=c1cc(NCc2ccccc2)nc2ccccn12	none (no result: Statin myotox sup)
CCC(C)NC(=O)c1ccc(NS(=O)(=O)c2ccc3[nH]c(=O)[nH]c3c2)cc1 (stereo not given)	none
CCOc1ccc(S(=O)(=O)N2CCN(C(=O)Cc3n[nH]c(=O)c4ccccc34)CC2)cc1	none
CC1CCCCN1C(=O)COC(=O)c1ccc(N2CCCC2=O)cc1 (stereo not given)	none (no result: CAL PDZ FP-2)
COc1ccc(N(CC(=O)NCCc2ccc(C)cc2)S(=O)(=O)c2c(C)noc2C)cc1	none
O=C(O)c1ccccc1S(=O)(=O)c1ccccc1CO	none (no result: S100A4 inh HTS)
CCOc1ncnc2c1oc1nc(CC(C)C)c3c(c12)CC(C)(C)OC3	none
CCC(C)C(NC(N)=O)C(=O)Nc1ccc(OCc2ccccc2)cc1 (stereo not given)	dFosB act-1 43.2 (no result: Statin myotox sup) | dFosB act-2 inactive
Cc1ccc(CSc2nnc(NC(=O)Cn3cnc4ccccc4c3=O)s2)cc1	dFosB act-1 31 (no result: Statin myotox sup) | dFosB act-2 inactive
COc1ccccc1NC(=O)Cn1nnc(C(=O)Nc2ccccc2)c1N	dFosB act-1 33 (no result: S100A4 inh HTS) | dFosB act-2 inactive
O=C(Nc1cc(C(F)(F)F)ccc1-n1cncn1)C1CC1	none
O=C(COc1c(Br)cc(Br)cc1Br)N/N=C/c1ccco1	dFosB act-1 30.5 (no result: S100A4 inh HTS, CAL PDZ FP-2) | dFosB act-2 inactive
CC(C)[C@H](NC(=O)C1CCN(C(=O)[C@@H]2CCCN2)CC1)C(=O)NCc1ccc(F)cc1	none
COc1ccc(C(CNC(=O)c2oc3ccc(Cl)cc3c2C)N2CCCCC2)cc1 (stereo not given)	dFosB act-1 23 | dFosB act-2 inactive
CC(C)c1cc(C(N)=O)c(NC(=O)C2CCC2)s1	none (no result: Statin myotox sup)
CCCc1cc(=O)oc2cc(OCC(=O)NCCc3c[nH]c4ccc(OC)cc34)ccc12	dFosB act-1 19 | dFosB act-2 inactive
CC(=O)NC(=S)Nc1ccc(NC(=S)NC(=O)c2cccs2)cc1	dFosB act-1 37.0 (no result: Statin myotox sup) | dFosB act-2 inactive
O=C(Cn1cnc2c(oc3ccccc32)c1=O)NCCc1ccccc1	dFosB act-1 61 (no result: S100A4 inh HTS) | dFosB act-2 inactive
C[C@@H]1CN([C@@H](C)CO)C(=O)c2cccc(N(C)C)c2O[C@H]1CN(C)Cc1ccc(Cl)c(Cl)c1	none (no result: CAL PDZ FP-1, dFosB act-1, CDK5 p35 inh, CAL PDZ FP-2)
COc1ccc(-c2cc(C(=O)Nc3nc4ccccc4s3)c3ccccc3n2)cc1OC	dFosB act-1 65.2 | dFosB act-2 inconclusive
